Assay outcomes as filed in PubChem.
This excerpt belongs to a sample that is enriched for hits.
IDH1 mut inh: inhibitors of IDH1 R132H reductase, primary screen, biochemical, plate reader, single point | AID 624101, 2012 | inhibition, % at 10 µM | 0.18% of 70,000 active | Isocitrate dehydrogenase [NADP] cytoplasmic (Homo sapiens), O75874 | diaphorase/resazurin fluorescence, 60 min; in the data active = inhibition above about 34%; inconclusive = no clear call, values can overlap the other calls; inactive = below about 11%
Target sequence (O75874 whole entry R132H): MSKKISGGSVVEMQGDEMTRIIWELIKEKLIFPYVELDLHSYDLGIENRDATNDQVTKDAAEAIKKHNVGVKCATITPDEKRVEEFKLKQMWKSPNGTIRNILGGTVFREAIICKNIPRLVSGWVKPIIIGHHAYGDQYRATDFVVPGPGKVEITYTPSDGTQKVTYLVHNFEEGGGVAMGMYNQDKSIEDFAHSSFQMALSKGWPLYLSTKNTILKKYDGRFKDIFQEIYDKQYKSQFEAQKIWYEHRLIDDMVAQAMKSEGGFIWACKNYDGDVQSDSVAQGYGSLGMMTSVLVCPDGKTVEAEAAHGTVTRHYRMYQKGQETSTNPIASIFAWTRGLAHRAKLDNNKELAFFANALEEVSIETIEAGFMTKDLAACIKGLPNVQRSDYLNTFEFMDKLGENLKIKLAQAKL
T cruzi growth-1: T. cruzi intracellular proliferation inhibitors, primary screen, cell-based, beta-gal Tulahuen parasites, NIH3T3 host, luminescence; T. cruzi beta-gal in NIH3T3, GalScreen luminescence, 90 h; 5.9% of 77,000 active; inhibition, % at 8.34 µM;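 active = mean inhibition above about 93%, with at least 55% of replicates each passing it, limit read from the data, passing the limit was not always enough; inconclusive = only one of those two conditions holds; inactive = neither condition holds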
GASC1 inh: inhibitors of GASC-1 (KDM4C) histone demethylase, primary screen, biochemical, single concentration HTS; Lysine-specific demethylase 4C (Homo sapiens), Q9H3R0; GST-KDM4C 2-372, H3K9me3 peptide, LANCE TR-FRET; inhibition, % at 12.5 µM; 0.15% of 96,000 active; AID 720574, 2013;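 active = mean replicate inhibition above about 25%, with at least 55% of replicates also reaching it, limit read from the data, passing the limit was not always enough; inconclusive = only one of those two conditions met; inactive = neither condition met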
Target sequence (Q9H3R0 2-372 limits assumed): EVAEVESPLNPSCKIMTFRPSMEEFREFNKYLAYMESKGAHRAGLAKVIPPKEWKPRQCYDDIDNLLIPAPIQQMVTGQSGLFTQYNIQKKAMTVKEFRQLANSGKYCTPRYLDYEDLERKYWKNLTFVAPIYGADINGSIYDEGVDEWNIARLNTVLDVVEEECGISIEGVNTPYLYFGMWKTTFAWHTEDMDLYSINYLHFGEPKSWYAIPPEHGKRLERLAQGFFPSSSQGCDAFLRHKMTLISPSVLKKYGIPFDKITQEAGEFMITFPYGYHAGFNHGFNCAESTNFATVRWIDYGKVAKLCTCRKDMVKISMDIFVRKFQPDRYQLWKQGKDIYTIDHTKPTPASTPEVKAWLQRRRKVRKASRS
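Material: N-terminal GST-fused human GASC-1 (KDM4C) fragment, residues 2-372. Input: 10 nM enzyme. Incubation: enzyme reaction 30 min, then detection 60 min, both room temperature. Doses: one test concentration per compound. Read-out basis: inhibition from TR-FRET ratio decrease. Detection: LANCE TR-FRET, excitation 340 nm, emissions 618 and 671 nm.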
T cruzi growth-2: T. cruzi intracellular proliferation inhibitors, confirmation, cell-based, NIH3T3 host, beta-gal parasite, luminescence, cherry-pick; AID 651739, 2012; inhibition, % at 8.35 µM; T. cruzi beta-gal in NIH3T3, GalScreen luminescence, 90 h; shares compounds with T cruzi growth-1; 72% of 5,600 active;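 active = mean replicate inhibition above about 95% and at least 55% of replicates individually reaching it, limit read from the data; inconclusive = only one of the two criteria is met; inactive = neither criterion is met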
T cruzi growth-3: inhibitors of intracellular T. cruzi replication, confirmation, NIH3T3 host cells, beta-gal parasites, cherry-pick, set 2. T. cruzi beta-gal in NIH3T3, GalScreen luminescence, 90 h. shares compounds with T cruzi growth-1. inhibition, % at 2.09 µM. 21% of 5,600 active;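 active = mean inhibition above about 95%, with at least 55% of replicates also reaching it, limit read from the data; inconclusive = meets just one of the two conditions; inactive = meets neither condition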
NIH3T3 tox: cytotoxicity in mouse NIH/3T3 fibroblasts, confirmation, cytotoxicity control for T. cruzi proliferation inhibitor project, cell-based, cherry-pick, single point; 14% of 5,600 active; cytotoxicity (signal decrease), % at 8.35 µM; shares compounds with T cruzi growth-1; AID 651742, 2012; NIH/3T3 viability, CellTiter-Glo ATP luminescence, 90 h;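 active = mean signal decrease across replicates above about 35% based on untreated-well scatter, with enough replicates individually passing, limit read from the data; inconclusive = no rule stated though some were filed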
3T3 cytotox 2: NIH/3T3 fibroblast cytotoxicity, confirmation, cytotoxicity control, cell-based, cherry-pick, single point, set 2. shares compounds with T cruzi growth-1. NIH/3T3 viability, CellTiter-Glo ATP luminescence, 90 h. inhibition, % at 24.9 µM. 56% of 5,600 active. AID 651744, 2012;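 active = mean loss of cell viability signal at or above a set limit, and enough replicates individually reaching it; inconclusive = meets only the mean limit or only the replicate share; inactive = meets neither condition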
Each line names hits and unclear results; the compound was inactive in the other large screens (follow-up assays come after a bar, where shown).

Cc1cccc(S(=O)(=O)N2CCCCN3[C@H](C2)[C@@H](c2ccc(C#CC(C)C)cc2)[C@@H]3CO)c1	T cruzi growth-1 inconclusive (no result: IDH1 mut inh) | T cruzi growth-2 101 | T cruzi growth-3 112 | NIH3T3 tox 47 | 3T3 cytotox 2 98
CCC(=O)N(C)C[C@H]1Oc2cc(C#Cc3ccncc3)ccc2S(=O)(=O)N([C@H](C)CO)C[C@@H]1C	none
O=C(C1CCCC1)N1CCCCN2[C@H](CO)[C@@H](c3ccc(-c4cccc(F)c4)cc3)[C@@H]2C1	T cruzi growth-1 104 (no result: IDH1 mut inh, GASC1 inh) | T cruzi growth-2 98 | T cruzi growth-3 115 | NIH3T3 tox 42 | 3T3 cytotox 2 106
COc1ccc(-c2cnc3c(c2)C(=O)N([C@H](C)CO)C[C@@H](C)[C@@H](CN(C)S(=O)(=O)c2ccc(OC)cc2)O3)cc1	none (no result: IDH1 mut inh)
N#C[C@H]1[C@H](c2ccc(C3=CCCCC3)cc2)[C@@H](CO)N1C(=O)NC1CCCCC1	T cruzi growth-1 104 (no result: IDH1 mut inh) | T cruzi growth-2 104 | T cruzi growth-3 inactive | NIH3T3 tox inactive | 3T3 cytotox 2 77
C[C@@H]1CN([C@@H](C)CO)S(=O)(=O)c2ccc(C#Cc3ccccc3)cc2O[C@H]1CN(C)S(C)(=O)=O	none
C[C@@H]1CN([C@H](C)CO)S(=O)(=O)c2ccc(C#Cc3ccccc3)cc2O[C@H]1CN(C)S(C)(=O)=O	none
C[C@H](CO)N1C[C@H](C)[C@H](CN(C)S(=O)(=O)c2cccc(F)c2)Oc2ncc(C#Cc3ccc(C(F)(F)F)cc3)cc2C1=O	T cruzi growth-1 inconclusive | T cruzi growth-2 101.4 | T cruzi growth-3 109.3 | NIH3T3 tox inactive | 3T3 cytotox 2 36.3
C[C@@H]1CN([C@@H](C)CO)S(=O)(=O)c2ccc(-c3ccccc3)cc2O[C@@H]1CN(C)S(=O)(=O)c1ccccc1F	T cruzi growth-1 119 | T cruzi growth-2 102 | T cruzi growth-3 103 | NIH3T3 tox inactive | 3T3 cytotox 2 46
C[C@@H]1CN([C@@H](C)CO)C(=O)c2cccc(NC(=O)C3CCOCC3)c2O[C@H]1CN(C)Cc1ccc(C(=O)Nc2ccccc2N)cc1	T cruzi growth-1 107 (no result: IDH1 mut inh) | T cruzi growth-2 105 | T cruzi growth-3 inactive | NIH3T3 tox inactive | 3T3 cytotox 2 inactive
C[C@H](CO)N1C[C@H](C)[C@@H](CN(C)S(=O)(=O)c2cn(C)cn2)OCc2ccccc2-c2c(n(C)c3ccccc23)C1=O	T cruzi growth-1 106.5 (no result: IDH1 mut inh) | T cruzi growth-2 97.1 | T cruzi growth-3 inactive | NIH3T3 tox inactive | 3T3 cytotox 2 99.2
C[C@@H]1CN([C@H](C)CO)C(=O)Cc2cc(NS(=O)(=O)c3ccc(F)cc3)ccc2O[C@H]1CN(C)C(=O)Nc1ccc(C(F)(F)F)cc1	none
CC=Cc1ccc2n(c1=O)C[C@@H]1[C@@H](CO)[C@H](C(=O)NCc3ccccc3)[C@H]2N1C (mixture of isomers)	none (no result: IDH1 mut inh)
CO[C@H]1CN(C)C(=O)c2ccc(NS(=O)(=O)c3ccccc3C)cc2OC[C@@H](C)N(S(C)(=O)=O)C[C@@H]1C	none
C[C@@H]1CCCCO[C@@H](CN(C)C(=O)Nc2ccc3c(c2)OCO3)[C@H](C)CN([C@H](C)CO)C(=O)c2cc(NC(=O)C3CCCCC3)ccc2O1	none (no result: IDH1 mut inh)
O=S(=O)(Cc1ccccc1)N1CCCCN2[C@H](C1)[C@@H](c1ccc(-c3cncnc3)cc1)[C@@H]2CO	T cruzi growth-1 inconclusive (no result: IDH1 mut inh) | T cruzi growth-2 96 | T cruzi growth-3 inactive | NIH3T3 tox inactive | 3T3 cytotox 2 inactive
CO[C@@H]1CN(C)C(=O)c2ccc(NS(=O)(=O)c3cccc(F)c3)cc2OC[C@@H](C)N(C(=O)Cc2cccnc2)C[C@H]1C	none (no result: T cruzi growth-1)
C[C@@H]1CN([C@H](C)CO)S(=O)(=O)c2ccc(-c3ccncc3)cc2O[C@@H]1CN(C)S(=O)(=O)c1ccccc1F	none (no result: T cruzi growth-1)
COc1ccc(CNC(=O)C[C@H]2C[C@@H]3c4cc(N(C)C)ccc4O[C@@H]3[C@H](CO)O2)cc1	none
OC[C@@H]1[C@@H](c2ccc(C#Cc3ccccc3F)cc2)[C@H]2CN(Cc3cncnc3)CCCCN12	none (no result: IDH1 mut inh)
C[C@@H]1CCCCO[C@H](CN(C)C(=O)Nc2ccc3c(c2)OCO3)[C@H](C)CN([C@@H](C)CO)C(=O)c2cc(N(C)C)ccc2O1	none
C[C@@H]1CN([C@H](C)CO)C(=O)c2cccc(N(C)C)c2O[C@H]1CN(C)Cc1ccc(C(F)(F)F)cc1	T cruzi growth-1 101 (no result: IDH1 mut inh) | T cruzi growth-2 inactive | T cruzi growth-3 inactive | NIH3T3 tox inactive | 3T3 cytotox 2 103
C/C=C/c1ccc2c(c1)O[C@H](CN(C)Cc1cncnc1)[C@H](C)CN([C@@H](C)CO)S2(=O)=O	none (no result: T cruzi growth-1)
CCCC#Cc1ccc([C@H]2[C@@H](CO)N3CCCCN(Cc4cncnc4)C[C@H]23)cc1	none (no result: IDH1 mut inh)
C[C@@H]1CCCCO[C@H](CN(C)Cc2ccc3c(c2)OCO3)[C@H](C)CN([C@H](C)CO)C(=O)c2cc(NS(=O)(=O)c3ccc(F)cc3)ccc2O1	none
COc1ccc(NC(=O)N(C)C[C@@H]2Oc3ncc(-c4ccc(OC)cc4)cc3C(=O)N([C@H](C)CO)C[C@@H]2C)cc1	none
O=C(c1ccc(F)cc1)N1CC[C@H]2[C@H](CO)Nc3ccc(-c4ccccc4F)cc3[C@H]21	none (no result: IDH1 mut inh)
COc1cccc(-c2ccc([C@@H]3[C@H]4CN(C(=O)NC(C)C)CC(=O)N4[C@H]3CO)cc2)c1	none (no result: IDH1 mut inh, T cruzi growth-1)
C[C@H](CO)N1C[C@H](C)[C@H](CN(C)Cc2ccc(C(F)(F)F)cc2)Oc2ccc(NS(=O)(=O)c3ccccc3)cc2C1=O	T cruzi growth-1 104 | T cruzi growth-2 inactive | T cruzi growth-3 inactive | NIH3T3 tox inactive | 3T3 cytotox 2 inactive
Cc1cccc(S(=O)(=O)N2CCCCN3[C@H](C2)[C@H](c2ccc(C#CC(C)C)cc2)[C@@H]3CO)c1	none (no result: IDH1 mut inh)
C[C@@H]1CN([C@@H](C)CO)S(=O)(=O)c2ccc(-c3ccccc3F)cc2O[C@@H]1CN(C)S(C)(=O)=O	none
Cc1cccc(-c2ccc([C@H]3[C@H]4CN(C(=O)NC(C)C)CCCCN4[C@H]3CO)cc2)c1	T cruzi growth-1 99 (no result: IDH1 mut inh) | T cruzi growth-2 inactive | T cruzi growth-3 inactive | NIH3T3 tox inactive | 3T3 cytotox 2 inactive
